Hits are enriched below; roughly 2.2% of the tested compounds scored in any of these assays.
dFosB act = activators of delta FosB homodimer, primary screen, biochemical, fluorescence polarization, TAMRA-CDK5 oligo, single point; AID 493131, 2011; actives 0.99% (n = 340,000); activation, % at 25 µM; purified delta FosB; percent of positive-control signal above neutral wells;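 active = mean activation above about 17%, with every replicate also reaching it, limit read from the data, passing the limit was not always enough; inconclusive = only one of the two conditions met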
Target sequence (P13346 whole entry, looked up): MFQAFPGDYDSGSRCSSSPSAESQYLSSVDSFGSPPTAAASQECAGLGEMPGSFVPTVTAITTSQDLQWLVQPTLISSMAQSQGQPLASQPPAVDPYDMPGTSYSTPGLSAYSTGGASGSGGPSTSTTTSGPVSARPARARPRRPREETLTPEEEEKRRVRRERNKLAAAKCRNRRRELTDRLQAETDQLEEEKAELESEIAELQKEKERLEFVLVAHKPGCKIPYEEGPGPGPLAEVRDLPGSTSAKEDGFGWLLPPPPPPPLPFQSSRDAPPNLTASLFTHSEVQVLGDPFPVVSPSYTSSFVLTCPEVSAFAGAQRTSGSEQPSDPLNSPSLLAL
S100A4 inh HTS = inhibitors of S100A4-myosin IIA peptide binding, primary screen, biochemical, fluorescence polarization, TAMRA-MyoIIA peptide. actives 0.14% (n = 360,000). inhibition, % at 10.7 µM. Protein S100-A4 (Homo sapiens), P26447;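 active = mean inhibition of at least 70% across replicates, with every replicate also reaching that level; inconclusive = mean inhibition reaches 70% but some replicates fall short; inactive = mean inhibition below 70%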
Target sequence (P26447 whole entry, looked up): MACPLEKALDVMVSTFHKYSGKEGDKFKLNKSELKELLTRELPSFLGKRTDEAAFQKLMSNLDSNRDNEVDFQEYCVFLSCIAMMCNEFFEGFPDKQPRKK
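Material: S100A4 monomer protein | Medium: HEPES pH 7.2 with CaCl2, KCl, NaCl, DTT, Triton | Reagent: Labelled myosin peptide probe, 5 nM | Doses: One dose per compound | Times: 5 min incubation before reading | Benchmarks: Neutral control DMSO, positive control TFP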
F508del corr = F508del CFTR correction, initial screen, CFBE line, single point | CFBE cells, YFP halide quenching; stimulated with forskolin plus potentiator P3; % fluorescence drop versus neutral controls | activity (quench increase), % at 7.58 µM | actives 0.36% (n = 350,000) | AID 720511, 2013;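 active = mean added fluorescence quench of at least 8% versus neutral control, with both replicates also reaching 8%; inconclusive = only one of the mean or replicate conditions met; inactive = mean below 8% and not both replicates reaching 8%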;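 note: cells transiently co-express mutant CFTR-F508del with the halide-sensitive YFP; corrector assay measuring rescue of mutant channel to the surface after 24 h compound exposure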
FGF22 binding-1 = binders of human FGF22 protein, primary screen, FGF22 synaptogenesis inhibitor project, biophysical, thermal shift, single point. Fibroblast growth factor 22 (Homo sapiens), Q9HCT0. recombinant FGF22 thermal shift, SYPRO orange fluorescence; percent of sucrose octasulfate shift, DMSO zero. activity (Tm shift, normalised), % at 9.99 µM. actives 1.5% (n = 340,000). AID 651658, 2012;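 active = mean Tm shift, scaled 0 neutral to 100 positive control, at about 1.3% or above, every replicate too, limit read from the data; inconclusive = no clear call, values can overlap the other calls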
FGF22 binding-2 = binders of human FGF22 protein, dose response, FGF22 synaptogenesis inhibitor project, biophysical, thermal shift, cherry-pick retest; recombinant FGF22 thermal shift, SYPRO orange fluorescence; thermal shift activity, °C (ΔTm) at 38 µM; actives 2% (n = 1,000); AID 720646, 2013; shares compounds with FGF22 binding-1;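 active = fitted rise in melting shift crosses a set limit at or below the top valid dose tested; inconclusive = flat fit at mid-level activity, or a poor quality fit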
FGF22 TSA = binders of human FGF22 protein, dose response, FGF22 synaptogenesis inhibitor project, biophysical, thermal shift, dry powder | Thermal shift assay, SYPRO orange, melting temperature shift | shares compounds with FGF22 binding-1 | 50 tested, under 10 active | AID 743017, 2013 | Tm shift (activity), % at 38 µM;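 active = compounds whose fitted dose curve of melting temperature shift rises past a set threshold within the tested doses; inconclusive = flat curve at moderate activity, or poor curve fit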
TSA no protein = compound-only thermal shift signal without protein, dose response, artefact control for FGF22 binder project, biochemical, cherry-picked samples, RT-PCR instrument; shares compounds with FGF22 binding-1; compound-only SYPRO orange thermal shift counter-screen, no protein; AC50, µM (titrated, usually from 38 µM); actives 2% (n = 1,000);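 active = rising signal whose fitted curve reaches the 0.54 level within the top valid dose, showing a melting point, actives reach about 13 µM in these data; inactive = the rest, including activity in the opposite direction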; note: value is where the raw curve crosses a fixed level and not half-maximal
Active calls of the source: *; i = inactive; ? = inconclusive; . = no result shown; [ ] = another dose, or the depositor's remark.

SMILES	dFosB act	S100A4 inh HTS	F508del corr	FGF22 binding-1	FGF22 binding-2	TSA no protein	others
CCC(=O)Nc1ccc2c(c1)C(=O)N(C)[C@H]1CC[C@H](CC(=O)Nc3cccc(F)c3)O[C@@H]1CO2	.	-11	0	0	.	.
CCOC(=O)c1ccc(NC(=O)c2ccc(NC(=O)c3ccccc3)cc2)cc1	3	.	.	.	.	.
O=C(O)Cn1cc(/C=N/NC(=O)c2cc3cc(Br)ccc3o2)c2ccccc21	0	1	3	1.4*	-0.036	i
Oc1ccc(-c2csc(Nc3ccccn3)n2)c(O)c1	-11	3	1	2.8*	-0.051	11µM*
COc1cc(NC(=O)C2CCC(CNS(=O)(=O)c3csc(C(N)=O)c3)CC2)cc(OC)c1 (configuration not stated)	-5	3	3	1.8*	-0.31	i
C[C@@H]1CN([C@H](C)CO)C(=O)c2cc(N(C)C)ccc2O[C@@H]1CN(C)CC1CCCCC1	.	3	0	1.4*	0.27[42 µM]	i
O=C(NCC[C@@H]1CC[C@H](NC(=O)C2CCOCC2)[C@H](CO)O1)Nc1ccc(Cl)cc1	.	5	-2	1.4*	0.011[42 µM]	i
COc1ccc2c3c(n(C)c2c1)[C@H](CO)N(Cc1ccncc1)CC31CCN(C(=O)C2CCCCC2)CC1	.	2	4	0	.	.
CC1(C(=O)O)CCN1C(=O)c1ccccc1F (configuration not stated)	.	-1	3	22*	0.12	i
C[C@H](CO)N1C[C@H](C)[C@H](CN(C)C(=O)c2ccncc2)Oc2ncc(C#C[C@@H](C)O)cc2C1=O	.	0	0	1	.	.
CCc1ccc(C(=O)NNC(=O)c2cccc(N3C(=O)CCC3=O)c2)cc1	-1	-2	-1	19*	0.11	i
COc1cccc(C=C2SC(=S)N(Cc3ccco3)C2=O)c1OC	.	-2	-4	0	.	.
OC[C@@H]1[C@@H](c2ccc(-c3cccnc3)cc2)[C@H]2CN(Cc3ccccn3)CCCCN12	.	.	-2	1.3*	0.051	i
Cc1[nH]c(=O)[nH]c(=O)c1S(=O)(=O)Nc1cccc([N+](=O)[O-])c1C	-10	-1	-1	4.6*	-0.021	i
CC(NC(=S)Nc1ccc(F)cc1)c1ccccc1 (configuration not stated)	-5	-13	1	.	.	.
C[C@H]1CN([C@@H](C)CO)C(=O)c2cc(NC(=O)CCC(F)(F)F)ccc2O[C@H]1CN(C)CC1CC1	.	-2	1	1.8*	0.097[10 µM]	i
CO[C@H]1CN(C)C(=O)c2cc(NC(=O)c3ccccc3)ccc2OC[C@H](C)N(C(C)=O)C[C@H]1C	.	14	4	0	.	.
Cc1noc(C)c1NC(=O)Nc1ccc2c(c1)CC(=O)N([C@@H](C)CO)C[C@H](C)[C@@H](CN(C)CC1CC1)O2	.	-2	-3	0	.	.
COc1cccc(NC(=O)N(C)C[C@H]2Oc3cc(-c4ccccc4F)ccc3S(=O)(=O)N([C@@H](C)CO)C[C@H]2C)c1	.	-6	-2	2.8*	0.2[42 µM]	i
COc1ccc(S(=O)(=O)N(C)C[C@H]2OCCCC[C@H](C)Oc3ccc(NS(=O)(=O)c4c(C)noc4C)cc3C(=O)N([C@H](C)CO)C[C@@H]2C)cc1	.	-14	-2	-1	.	.
COc1cc(NS(=O)(=O)c2ccc(NS(=O)(=O)c3ccc(C)cc3)cc2)nc(OC)n1	-3	-49	0	3.1*	-0.025	i
C[C@@H]1CN([C@@H](C)CO)C(=O)c2cccc(NS(=O)(=O)c3ccc(Cl)cc3)c2O[C@@H]1CN(C)S(=O)(=O)c1cn(C)cn1	.	.	1	.	.	.

Compound activity: PubChem, Broad Institute
